Series [1] deals with Glucagon-like peptide 1 receptor (Homo sapiens, UniProt P43220). Put plainly: Agonist activity at human GLP1 receptor expressed in HEK293 cells assessed as increase in cAMP level after 30 mins by HTRF method. The series is classed as functional, cell-based. In short, it runs like this:
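HEK293 cells stably expressing human GLP-1 receptor, thawed, suspended in DMEM with 20 mM HEPES, 2 mM L-Glu, 0.5% FBS, 1% pen-strep. Compounds dissolved in DMSO, diluted in assay buffer to 1 × 10−13–1 × 10−6 M final, 30 min at 37 °C in 5% CO2. cAMP read by HTRF. EC50 as means ± SD of three individual experiments, n = 3.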
Background: Changes in cAMP serve as a functional read-out for many G protein-coupled receptors.

A short description of series [2]: Half life in Sprague-Dawley rat plasma at 0.5 mL by LC-MS/MS analysis. In kind it is ADME, cell-free. An outline of the steps: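 Plasma from male Sprague-Dawley rats (200–250 g). Peptide in PBS pH 7.4 added to initial 1000 ng ml−1 and incubated at 37 °C for 48 h. Samples at 2, 4, 8, 12, 24, 36, 48 h precipitated with acetonitrile containing 2% formic acid, centrifuged, analysed by LC-MS/MS in MRM mode. Degradation curves in triplicate.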

For series [3], the system named is Mus musculus. Nature of the series: Antidiabetic activity in Kunming mouse assessed as reduction in blood glucose AUC at 25 nmol/kg, ip pretreated for 30 mins followed by glucose-challenge and measured after 15 to 120 mins by IPGTT. In kind it is functional, organism-based. An outline of the steps:
(§1)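 Male Kunming mice (20–25 g, n = 6) fasted overnight. Peptide or saline 25 nmol kg−1 ip at −30 min, ip glucose 2 g kg−1 at 0 min. Tail-vein blood glucose by glucometer at −30, 0, 15, 30, 60 and 120 min. Glucose AUC0–120min calculated; means ± SD.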

The target in series [4] is Albumin (Homo sapiens, UniProt P02768). Put plainly: Binding affinity to human serum albumin after 60 mins by ultrafiltration-based HPLC analysis. The series is classed as ADME. An outline of the steps:
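Peptide in PBS pH 7.4 (100 μg ml−1) mixed with HSA (10 mg ml−1 in PBS), incubated 60 min at 37 °C. Ultrafiltration through 30 kDa cutoff filter, 30 min at 3500 rpm. Free compound in filtrate by HPLC. Membrane adsorption checked (<4%). Repeated three times.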

In series [5] the test system is Mus musculus. Nature of the series: Antidiabetic activity in Kunming mouse assessed as reduction in blood glucose level at 25 nmol/kg, ip pretreated for 30 mins followed by glucose-challenge and measured after 15 to 120 mins by IPGTT. The series is classed as functional, organism-based. An outline of the steps:
as §1

The text below walks through data of ChEMBL document CHEMBL4257467, “Synthesis and pharmaceutical characterization of site specific mycophenolic acid-modified Xenopus glucagon-like peptide-1 analogs” (Medchemcomm, 2018).

Active and inactive are the calls of the source. *1 amine or outer side, *2 acyl side, *3 side chain or, on linkers, in order; H or OH if unused. Where a SMILES comes first, the peptide text is derived from it. Side-chain parts run from the residue outwards. The star is where a group is joined. Mycophenolyl = COc1c(C)c2c(c(O)c1C/C=C(\C)CCC(=O)*)C(=O)OC2; γGlu = O=C(O)[C@H](CCC(=O)[*:2])N[*:1]; 12Ado = NCCCCCCCCCCCC(=O)O; Ahx = NCCCCCC(=O)O

Chain of Glucagon-like peptide 1 receptor (P43220 whole entry): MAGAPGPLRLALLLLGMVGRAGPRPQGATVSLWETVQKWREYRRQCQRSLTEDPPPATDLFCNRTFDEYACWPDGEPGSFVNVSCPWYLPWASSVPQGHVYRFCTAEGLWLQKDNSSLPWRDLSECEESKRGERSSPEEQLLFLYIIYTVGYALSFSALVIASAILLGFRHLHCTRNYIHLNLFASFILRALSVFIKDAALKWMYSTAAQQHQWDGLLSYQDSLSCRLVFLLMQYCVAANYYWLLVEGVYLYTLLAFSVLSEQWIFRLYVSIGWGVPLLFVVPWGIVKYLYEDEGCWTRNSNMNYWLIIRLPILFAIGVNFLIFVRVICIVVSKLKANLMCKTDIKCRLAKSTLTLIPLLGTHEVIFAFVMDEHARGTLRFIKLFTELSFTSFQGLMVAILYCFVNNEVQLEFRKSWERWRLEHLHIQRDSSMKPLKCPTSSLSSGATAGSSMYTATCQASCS
Chain of Albumin (P02768 whole entry): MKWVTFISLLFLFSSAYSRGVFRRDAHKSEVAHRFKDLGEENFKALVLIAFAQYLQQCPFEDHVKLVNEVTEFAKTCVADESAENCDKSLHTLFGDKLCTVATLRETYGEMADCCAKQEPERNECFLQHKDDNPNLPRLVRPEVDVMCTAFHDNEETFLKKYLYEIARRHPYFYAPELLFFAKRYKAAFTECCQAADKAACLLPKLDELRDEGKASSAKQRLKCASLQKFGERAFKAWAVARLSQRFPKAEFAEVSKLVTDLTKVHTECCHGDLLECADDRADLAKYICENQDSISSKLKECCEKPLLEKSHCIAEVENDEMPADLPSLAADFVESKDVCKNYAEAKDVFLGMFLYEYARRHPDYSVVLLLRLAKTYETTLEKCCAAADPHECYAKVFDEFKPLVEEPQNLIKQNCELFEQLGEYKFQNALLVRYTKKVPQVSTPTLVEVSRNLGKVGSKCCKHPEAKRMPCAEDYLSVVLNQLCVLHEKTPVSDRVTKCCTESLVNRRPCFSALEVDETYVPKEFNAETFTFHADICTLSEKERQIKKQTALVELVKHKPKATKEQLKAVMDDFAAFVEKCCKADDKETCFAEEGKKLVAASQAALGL

For orientation: EC50 means the midpoint of the concentration-response curve. Turning to `CC[C@H](C)[C@H](NC(=O)[C@H](CC(C)C)NC(=O)[C@H](Cc1c[nH]c2ccccc12)NC(=O)[C@H](CCC(=O)O)NC(=O)[C@@H](NC(=O)[C@H](Cc1ccccc1)NC(=O)[C@H](CCC(=O)O)NC(=O)[C@H](CCCCNC(=O)CC[C@H](NC(=O)CCCCCCCCCCCNC(=O)CC/C(C)=C/Cc1c(O)c2c(c(C)c1OC)COC2=O)C(=O)O)NC(=O)[C@H](C)NC(=O)[C@H](C)NC(=O)[C@H](CCC(=O)O)NC(=O)[C@H](CCC(=O)O)NC(=O)[C@H](CCC(=O)O)NC(=O)[C@H](CC(C)C)NC(=O)[C@H](Cc1ccc(O)cc1)NC(=O)[C@H](CCC(=O)O)NC(=O)[C@@H](NC(=O)[C@@H](NC(=O)[C@H](CC(=O)O)NC(=O)[C@H](CC(N)=O)NC(=O)[C@@H](NC(=O)[C@H](Cc1ccc(O)cc1)NC(=O)[C@@H](NC(=O)CNC(=O)[C@H](CCC(=O)O)NC(=O)CNC(=O)[C@@H](N)Cc1cnc[nH]1)[C@@H](C)O)[C@@H](C)O)C(C)C)[C@@H](C)O)[C@@H](C)CC)C(=O)N[C@@H](CCCCN)C(=O)NCC(=O)N[C@@H](CCCCN)C(=O)O` (H-HGEGTYTNDVTEYLEEEAAK([γGlu-12Ado-Mycophenolyl])EFIEWLIKGK-OH), in series [1], the EC50 was found to be 7.3 nM. Still for that read-out and setting: the result for `CC[C@H](C)[C@H](NC(=O)[C@H](CC(C)C)NC(=O)[C@H](Cc1c[nH]c2ccccc12)NC(=O)[C@H](CCC(=O)O)NC(=O)[C@@H](NC(=O)[C@H](Cc1ccccc1)NC(=O)[C@H](CCC(=O)O)NC(=O)[C@H](CCCCNC(=O)CC[C@H](NC(=O)CCCCCNC(=O)CC/C(C)=C/Cc1c(O)c2c(c(C)c1OC)COC2=O)C(=O)O)NC(=O)[C@H](C)NC(=O)[C@H](C)NC(=O)[C@H](CCC(=O)O)NC(=O)[C@H](CCC(=O)O)NC(=O)[C@H](CCC(=O)O)NC(=O)[C@H](CC(C)C)NC(=O)[C@H](Cc1ccc(O)cc1)NC(=O)[C@H](CCC(=O)O)NC(=O)[C@@H](NC(=O)[C@@H](NC(=O)[C@H](CC(=O)O)NC(=O)[C@H](CC(N)=O)NC(=O)[C@@H](NC(=O)[C@H](Cc1ccc(O)cc1)NC(=O)[C@@H](NC(=O)CNC(=O)[C@H](CCC(=O)O)NC(=O)CNC(=O)[C@@H](N)Cc1cnc[nH]1)[C@@H](C)O)[C@@H](C)O)C(C)C)[C@@H](C)O)[C@@H](C)CC)C(=O)N[C@@H](CCCCN)C(=O)NCC(=O)N[C@@H](CCCCN)C(=O)O` (H-HGEGTYTNDVTEYLEEEAAK([γGlu-Ahx-Mycophenolyl])EFIEWLIKGK-OH) reads 6.9 nM. As usually defined, the half-life is the time in which the quantity being followed falls by half. In turn, `CC[C@H](C)[C@H](NC(=O)[C@H](CC(C)C)NC(=O)[C@H](Cc1c[nH]c2ccccc12)NC(=O)[C@H](CCC(=O)O)NC(=O)[C@@H](NC(=O)[C@H](Cc1ccccc1)NC(=O)[C@H](CCC(=O)O)NC(=O)[C@H](CCCCNC(=O)CC[C@H](NC(=O)CCCCCNC(=O)CC/C(C)=C/Cc1c(O)c2c(c(C)c1OC)COC2=O)C(=O)O)NC(=O)[C@H](C)NC(=O)[C@H](C)NC(=O)[C@H](CCC(=O)O)NC(=O)[C@H](CCC(=O)O)NC(=O)[C@H](CCC(=O)O)NC(=O)[C@H](CC(C)C)NC(=O)[C@H](Cc1ccc(O)cc1)NC(=O)[C@H](CCC(=O)O)NC(=O)[C@@H](NC(=O)[C@@H](NC(=O)[C@H](CC(=O)O)NC(=O)[C@H](CC(N)=O)NC(=O)[C@@H](NC(=O)[C@H](Cc1ccc(O)cc1)NC(=O)[C@@H](NC(=O)CNC(=O)[C@H](CCC(=O)O)NC(=O)CNC(=O)[C@@H](N)Cc1cnc[nH]1)[C@@H](C)O)[C@@H](C)O)C(C)C)[C@@H](C)O)[C@@H](C)CC)C(=O)N[C@@H](CCCCN)C(=O)NCC(=O)N[C@@H](CCCCN)C(=O)N1CCC[C@H]1C(=O)N[C@@H](CO)C(=O)N[C@@H](CO)C(=O)NCC(=O)N[C@@H](C)C(=O)N1CCC[C@H]1C(=O)N1CCC[C@H]1C(=O)N1CCC[C@H]1C(=O)N[C@@H](CO)C(=O)O` (H-HGEGTYTNDVTEYLEEEAAK([γGlu-Ahx-Mycophenolyl])EFIEWLIKGKPSSGAPPPS-OH) showed a half-life in series [2] (Sprague-Dawley) of 19.3 h. In addition, in series [1], the EC50 came out at 4.1 nM. Also, the outcome in series [3] and in series [5] was Active. The fraction unbound at 1 h in series [4] (human serum albumin, read-out: PB (converted)) is 0.351. As to `CC[C@H](C)[C@H](NC(=O)[C@H](CC(C)C)NC(=O)[C@H](Cc1c[nH]c2ccccc12)NC(=O)[C@H](CCC(=O)O)NC(=O)[C@@H](NC(=O)[C@H](Cc1ccccc1)NC(=O)[C@H](CCC(=O)O)NC(=O)[C@H](CCCCN)NC(=O)[C@H](C)NC(=O)[C@H](C)NC(=O)[C@H](CCC(=O)O)NC(=O)[C@H](CCC(=O)O)NC(=O)[C@H](CCC(=O)O)NC(=O)[C@H](CC(C)C)NC(=O)[C@H](Cc1ccc(O)cc1)NC(=O)[C@H](CCC(=O)O)NC(=O)[C@@H](NC(=O)[C@@H](NC(=O)[C@H](CC(=O)O)NC(=O)[C@H](CC(N)=O)NC(=O)[C@@H](NC(=O)[C@H](Cc1ccc(O)cc1)NC(=O)[C@@H](NC(=O)CNC(=O)[C@H](CCC(=O)O)NC(=O)CNC(=O)[C@@H](N)Cc1cnc[nH]1)[C@@H](C)O)[C@@H](C)O)C(C)C)[C@@H](C)O)[C@@H](C)CC)C(=O)N[C@@H](CCCCNC(=O)CC[C@H](NC(=O)CCCCCCCCCCCNC(=O)CC/C(C)=C/Cc1c(O)c2c(c(C)c1OC)COC2=O)C(=O)O)C(=O)NCC(=O)N[C@@H](CCCCN)C(=O)O` (H-HGEGTYTNDVTEYLEEEAAKEFIEWLIK([γGlu-12Ado-Mycophenolyl])GK-OH), in series [1], the EC50 came out at 16.3 nM. Regarding `CC[C@H](C)[C@H](NC(=O)[C@H](CC(C)C)NC(=O)[C@H](Cc1c[nH]c2ccccc12)NC(=O)[C@H](CCC(=O)O)NC(=O)[C@@H](NC(=O)[C@H](Cc1ccccc1)NC(=O)[C@H](CCC(=O)O)NC(=O)[C@H](CCCCN)NC(=O)[C@H](C)NC(=O)[C@H](C)NC(=O)[C@H](CCC(=O)O)NC(=O)[C@H](CCC(=O)O)NC(=O)[C@H](CCC(=O)O)NC(=O)[C@H](CC(C)C)NC(=O)[C@H](Cc1ccc(O)cc1)NC(=O)[C@H](CCC(=O)O)NC(=O)[C@@H](NC(=O)[C@@H](NC(=O)[C@H](CC(=O)O)NC(=O)[C@H](CC(N)=O)NC(=O)[C@@H](NC(=O)[C@H](Cc1ccc(O)cc1)NC(=O)[C@@H](NC(=O)CNC(=O)[C@H](CCC(=O)O)NC(=O)CNC(=O)[C@@H](N)Cc1cnc[nH]1)[C@@H](C)O)[C@@H](C)O)C(C)C)[C@@H](C)O)[C@@H](C)CC)C(=O)N[C@@H](CCCCNC(=O)CC[C@H](NC(=O)CCCCCNC(=O)CC/C(C)=C/Cc1c(O)c2c(c(C)c1OC)COC2=O)C(=O)O)C(=O)NCC(=O)N[C@@H](CCCCN)C(=O)O` (H-HGEGTYTNDVTEYLEEEAAKEFIEWLIK([γGlu-Ahx-Mycophenolyl])GK-OH), the EC50 in series [1] was determined as 11.8 nM. Take `CC[C@H](C)[C@H](NC(=O)[C@H](CC(C)C)NC(=O)[C@H](Cc1c[nH]c2ccccc12)NC(=O)[C@H](CCC(=O)O)NC(=O)[C@@H](NC(=O)[C@H](Cc1ccccc1)NC(=O)[C@H](CCC(=O)O)NC(=O)[C@H](CCCCN)NC(=O)[C@H](C)NC(=O)[C@H](C)NC(=O)[C@H](CCC(=O)O)NC(=O)[C@H](CCC(=O)O)NC(=O)[C@H](CCC(=O)O)NC(=O)[C@H](CC(C)C)NC(=O)[C@H](Cc1ccc(O)cc1)NC(=O)[C@H](CCC(=O)O)NC(=O)[C@@H](NC(=O)[C@@H](NC(=O)[C@H](CC(=O)O)NC(=O)[C@H](CC(N)=O)NC(=O)[C@@H](NC(=O)[C@H](Cc1ccc(O)cc1)NC(=O)[C@@H](NC(=O)CNC(=O)[C@H](CCC(=O)O)NC(=O)CNC(=O)[C@@H](N)Cc1cnc[nH]1)[C@@H](C)O)[C@@H](C)O)C(C)C)[C@@H](C)O)[C@@H](C)CC)C(=O)N[C@@H](CCCCN)C(=O)NCC(=O)N[C@@H](CCCCNC(=O)CC[C@H](NC(=O)CCCCCCCCCCCNC(=O)CC/C(C)=C/Cc1c(O)c2c(c(C)c1OC)COC2=O)C(=O)O)C(=O)O` (H-HGEGTYTNDVTEYLEEEAAKEFIEWLIKGK([γGlu-12Ado-Mycophenolyl])-OH): in series [1], the EC50 was determined as 23.5 nM. For `CC[C@H](C)[C@H](NC(=O)[C@H](CC(C)C)NC(=O)[C@H](Cc1c[nH]c2ccccc12)NC(=O)[C@H](CCC(=O)O)NC(=O)[C@@H](NC(=O)[C@H](Cc1ccccc1)NC(=O)[C@H](CCC(=O)O)NC(=O)[C@H](CCCCN)NC(=O)[C@H](C)NC(=O)[C@H](C)NC(=O)[C@H](CCC(=O)O)NC(=O)[C@H](CCC(=O)O)NC(=O)[C@H](CCC(=O)O)NC(=O)[C@H](CC(C)C)NC(=O)[C@H](Cc1ccc(O)cc1)NC(=O)[C@H](CCC(=O)O)NC(=O)[C@@H](NC(=O)[C@@H](NC(=O)[C@H](CC(=O)O)NC(=O)[C@H](CC(N)=O)NC(=O)[C@@H](NC(=O)[C@H](Cc1ccc(O)cc1)NC(=O)[C@@H](NC(=O)CNC(=O)[C@H](CCC(=O)O)NC(=O)CNC(=O)[C@@H](N)Cc1cnc[nH]1)[C@@H](C)O)[C@@H](C)O)C(C)C)[C@@H](C)O)[C@@H](C)CC)C(=O)N[C@@H](CCCCN)C(=O)NCC(=O)N[C@@H](CCCCNC(=O)CC[C@H](NC(=O)CCCCCNC(=O)CC/C(C)=C/Cc1c(O)c2c(c(C)c1OC)COC2=O)C(=O)O)C(=O)O` (H-HGEGTYTNDVTEYLEEEAAKEFIEWLIKGK([γGlu-Ahx-Mycophenolyl])-OH), the EC50 in series [1] came to 16.8 nM. As for H-HGEGTYTNDVTEYLEEEAAKEFIEWLIKGK-OH, the concentration for a half-maximal effect (EC50) in series [1] was 5.4 nM.

Turning to SEMAGLUTIDE, in series [2], the t1/2 was over 48 h. For the same molecule, in series [4] (isolated protein, 1 h), the PB was 97.8%.
